Experiments:
Raji [1] = assay: Inhibition of 12-O-tetradecanoylphorbol-13-acetate induced EBV-early antigen activation in human Raji cells assessed as EA activation at 10 molar ratio after 48 hrs by indirect immunofluorescence method relative to TPA; assay type: cell-based; settings: human gammaherpesvirus 4
How it was run: (§1)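 Raji cells (EBV genome-carrying, nonproducer) at 1 × 10^6/mL in 10% FBS RPMI 1640, incubated 37 °C for 48 h with n-butyric acid (4 mM) plus 32 pmol TPA (20 ng/mL), compound added in DMSO. EA-positive cells detected by indirect immunofluorescence using NPC patient sera; at least 500 cells counted, run twice, expressed relative to butyric acid + TPA control.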

Raji [2] = assay: Inhibition of 12-O-tetradecanoylphorbol-13-acetate induced EBV-early antigen activation in human Raji cells assessed as EA activation at 100 molar ratio after 48 hrs by indirect immunofluorescence method relative to TPA; assay type: cell-based; settings: human gammaherpesvirus 4; how it was run: as §1
Raji [3] = assay: Inhibition of 12-O-tetradecanoylphorbol-13-acetate induced EBV-early antigen activation in human Raji cells assessed as EA activation at 500 molar ratio after 48 hrs by indirect immunofluorescence method relative to TPA; assay type: cell-based; design: scale not given: the % may be the effect or the level left; settings: human gammaherpesvirus 4; how it was run: as §1
Raji [4] = assay: Inhibition of 12-O-tetradecanoylphorbol-13-acetate induced EBV-early antigen activation in human Raji cells assessed as EA activation at 1000 molar ratio after 48 hrs by indirect immunofluorescence method relative to TPA; assay type: cell-based; design: scale not given: the % may be the effect or the level left; settings: human gammaherpesvirus 4; how it was run: as §1
[5] = Cytotoxicity against human Raji cells assessed as cell viability at 1000 molar ratio; assay type: cell-based; settings: read-out: Activity
[6] = Growth inhibition of human NCI60 cells after 48 hrs by sulforhodamine B assay; assay type: functional; settings: NCI60, 48 h
How it was run: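 NCI 60-cell panel (lung, colon, melanoma, renal, ovarian, brain, leukemia), continuous 48 h exposure, at least five 10-fold dilutions from a top concentration of 10^-4 M; cell growth estimated by sulforhodamine B protein staining.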

Compound | EA activation relative to TPA control (Raji [1]) [%] | Remaining EA activation relative to TPA control (Raji [2]) [%] | Activity (Raji [3]) [%] | Activity (Raji [4]) [%] | viability at 1000 molar ratio [5] [%] | GI50 [6] [µM]
C=C(CC[C@@H](C(=O)O)[C@H]1[C@H](O)C[C@@]2(C)C3=CC[C@H]4C(C)(C)[C@H](O)CC[C@]4(C)C3=CC[C@]12C)C(C)C | 93.8 | 67 | 25.5 | 0 | 70 | –
C=C(CC[C@@H](C(=O)O)[C@H]1[C@H](O)C[C@@]2(C)C3=CC[C@H]4C(C)(C)[C@H](O)CC[C@]4(C)C3=CC[C@]12C)C(C)(C)O | 79.4 | 51.6 | 13.2 | 0 | 70 | –
CC1=C(/C=C/C(C)=C/C=C/C(C)=C/C=C/C=C(C)/C=C/C=C(C)/C=C/C2=C(C)CCCC2(C)C)C(C)(C)CCC1 | 100 | – | – | 8.6 | – | –
C=C(CC[C@@H](C(=O)O)[C@H]1[C@H](O)C[C@@]2(C)C3=CC[C@H]4C(C)(C)[C@@H](O)CC[C@]4(C)C3=CC[C@]12C)C(C)C [DEHYDROTUMULOSIC ACID] | 90.5 | 64.9 | 22.7 | 0 | 70 | –
COC(=O)[C@]1(C)CCC[C@]2(C)c3ccc(C(C)C)cc3CC[C@@H]12 [METHYL DEHYDROABIETATE] | 91.6 | 68.3 | 23.2 | 0 | 60 | –
C=C(CC[C@@H](C(=O)O)[C@H]1[C@H](O)C[C@@]2(C)C3=CC[C@H]4C(C)(C)C(=O)CC[C@]4(C)C3=CC[C@]12C)C(C)C [POLYPORENIC ACID B] | 92.6 | 68.7 | 26.3 | 0 | 70 | –
C=C(CC[C@@H](C(=O)O)[C@H]1[C@H](O)C[C@@]2(C)C3=CC[C@@H](C(=C)C)[C@](C)(CCC(=O)O)C3=CC[C@]12C)C(C)C [PORICOIC ACID A] | 83.8 | 58.9 | 18.5 | 0 | 70 | 15
C=C(C)[C@@H]1CC=C2C(=CC[C@]3(C)[C@@H]([C@@H](CCC=C(C)C)C(=O)O)[C@H](O)C[C@@]23C)[C@@]1(C)CCC(=O)O [PORICOIC ACID B] | 80.7 | 54 | 14.3 | 0 | 70 | –
C=C(C)[C@@H]1CCC2=C(CC[C@]3(C)[C@@H]([C@@H](CCC=C(C)C)C(=O)O)[C@H](O)C[C@@]23C)[C@@]1(C)CCC(=O)O [PORICOIC ACID G] | 82.8 | 55.9 | 16 | 0 | 70 | –
C=C(CC[C@@H](C(=O)O)[C@H]1[C@H](O)C[C@@]2(C)C3=C(CC[C@]12C)[C@@](C)(CCC(=O)O)[C@H](C(=C)C)CC3)C(C)C [PORICOIC ACID H] | 80.8 | 53.8 | 15.7 | 0 | 70 | –
C=C(CC[C@@H](C(=O)O)[C@H]1[C@H](O)C[C@@]2(C)C3=C(CC[C@]12C)[C@@]1(C)CC[C@H](O)C(C)(C)[C@@H]1CC3)C(C)C [TUMULOSIC ACID] | 90.5 | 64.9 | 22.7 | 0 | 70 | –

Source: ChEMBL document CHEMBL1148112, “Inhibition of tumor-promoting effects by poricoic acids G and H and other lanostane-type triterpenes and cytotoxic activity of poricoic acids A and G from Poria cocos” (J Nat Prod, 2002)
